Results published in ChEMBL document CHEMBL4316610, “Synthesis and Biological Studies of (+)-Liquiditerpenoic Acid A (Abietopinoic Acid) and Representative Analogues: SAR Studies” (J Nat Prod, 2019).
Calls of active or inactive are those of the source. No cut-off for these calls is given here.

Key:
[1] = target: T1, GABA-A receptor; alpha-1/beta-2/gamma-2 (Homo sapiens) (UniProt P14867+P47870+P18507); assay: (§1) Modulation of recombinant wild type GABAA receptor alpha1beta2gamma2S (unknown origin) expressed in Xenopus laevis oocytes assessed as increase in GABA-evoked chloride current at -70 mV holding potential by two-microelectrode voltage clamp assay; format: cell-based
In short: (§2)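 Two-microelectrode voltage clamp of Xenopus laevis oocytes expressing α1β2γ2S GABA_A receptors, held at -70 mV. GABA EC5 (4-5 μM), determined individually for each oocyte, applied for 20 s alone or co-applied with compound at 10 and 100 μM; potentiation of GABA-evoked current measured. Dehydroabietic acid as positive control; mean ± SEM from at least three oocytes and two oocyte batches.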

[2] = target: T2, GABA-A receptor; alpha-1/beta-2/gamma-2 (Homo sapiens, UniProt P14867+P18507+P47870); assay: as §1; format: cell-based; in short: as §2
T2 sequence (P14867 whole entry): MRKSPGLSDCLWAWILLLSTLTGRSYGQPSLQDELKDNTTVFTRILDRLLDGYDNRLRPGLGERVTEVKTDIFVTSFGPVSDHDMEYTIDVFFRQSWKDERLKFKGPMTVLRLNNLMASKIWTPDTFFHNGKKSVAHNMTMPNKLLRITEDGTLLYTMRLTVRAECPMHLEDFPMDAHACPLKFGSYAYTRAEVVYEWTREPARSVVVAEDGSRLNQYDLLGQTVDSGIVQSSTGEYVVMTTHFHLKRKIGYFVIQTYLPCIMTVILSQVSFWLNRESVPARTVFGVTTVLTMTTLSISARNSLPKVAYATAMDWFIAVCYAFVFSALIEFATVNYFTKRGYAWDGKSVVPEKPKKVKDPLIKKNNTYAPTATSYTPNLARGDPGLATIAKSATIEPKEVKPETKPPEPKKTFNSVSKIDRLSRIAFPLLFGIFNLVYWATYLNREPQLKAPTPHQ
T2 sequence (P47870 whole entry): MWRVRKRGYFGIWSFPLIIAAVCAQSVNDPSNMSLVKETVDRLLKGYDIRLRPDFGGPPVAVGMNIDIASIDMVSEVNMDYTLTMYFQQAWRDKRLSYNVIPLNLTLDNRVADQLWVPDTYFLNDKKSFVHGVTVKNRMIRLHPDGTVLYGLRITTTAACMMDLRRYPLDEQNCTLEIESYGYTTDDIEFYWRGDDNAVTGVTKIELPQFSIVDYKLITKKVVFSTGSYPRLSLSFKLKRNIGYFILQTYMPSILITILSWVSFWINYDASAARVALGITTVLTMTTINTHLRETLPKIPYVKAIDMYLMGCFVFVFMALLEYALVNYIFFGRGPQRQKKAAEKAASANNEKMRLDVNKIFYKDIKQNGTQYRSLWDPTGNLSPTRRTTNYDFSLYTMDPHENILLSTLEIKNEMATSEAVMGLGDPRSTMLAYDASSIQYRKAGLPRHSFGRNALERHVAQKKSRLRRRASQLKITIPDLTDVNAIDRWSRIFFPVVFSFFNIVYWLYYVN
T2 sequence (P18507 whole entry): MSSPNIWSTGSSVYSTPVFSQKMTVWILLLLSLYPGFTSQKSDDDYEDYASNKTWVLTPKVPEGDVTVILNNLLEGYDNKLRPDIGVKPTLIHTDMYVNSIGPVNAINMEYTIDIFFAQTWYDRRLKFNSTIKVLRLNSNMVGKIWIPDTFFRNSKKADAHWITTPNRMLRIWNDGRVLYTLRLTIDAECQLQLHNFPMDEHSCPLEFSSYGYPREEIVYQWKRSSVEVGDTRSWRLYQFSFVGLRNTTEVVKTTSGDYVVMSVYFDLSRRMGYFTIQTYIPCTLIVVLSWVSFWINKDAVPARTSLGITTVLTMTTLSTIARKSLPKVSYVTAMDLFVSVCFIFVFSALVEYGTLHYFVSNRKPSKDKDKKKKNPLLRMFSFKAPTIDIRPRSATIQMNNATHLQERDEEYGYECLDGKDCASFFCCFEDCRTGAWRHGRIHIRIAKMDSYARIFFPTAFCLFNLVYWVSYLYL

[3] = target: T1, GABA-A receptor; alpha-1/beta-2/gamma-2 (Homo sapiens); assay: Modulation of recombinant wild type GABAA receptor alpha1beta2gamma2S (unknown origin) expressed in Xenopus laevis oocytes assessed as increase in GABA-evoked chloride current at 10 uM at -70 mV holding potential by two-microelectrode voltage clamp assay relative to control; format: cell-based
In short: (§3)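 Two-microelectrode voltage clamp at -70 mV on Xenopus laevis oocytes expressing α1β2γ2S GABA-A receptors. GABA EC5 (4-5 μM), set individually for each oocyte, applied for 20 s alone, then co-applied with compound at 10 or 100 μM. Potentiation of GABA-evoked current is reported. Dehydroabietic acid served as positive control. Mean ± SEM from at least three oocytes and two oocyte batches.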

[4] = target: T1, GABA-A receptor; alpha-1/beta-2/gamma-2 (Homo sapiens); assay: Modulation of recombinant wild type GABAA receptor alpha1beta2gamma2S (unknown origin) expressed in Xenopus laevis oocytes assessed as increase in GABA-evoked chloride current at 100 uM at -70 mV holding potential by two-microelectrode voltage clamp assay relative to control; format: cell-based; in short: as §3
A549 = assay: Antiproliferative activity against human A549 cells after 48 hrs by SRB assay; format: functional; conditions: A549, 48 h
HBL-100 = assay: Antiproliferative activity against human HBL100 cells after 48 hrs by SRB assay; format: functional; conditions: HBL-100, 48 h
HeLa = assay: Antiproliferative activity against human HeLa cells after 48 hrs by SRB assay; format: functional
SW1573 = assay: Antiproliferative activity against human SW1573 cells after 48 hrs by SRB assay; format: functional; conditions: SW1573, 48 h
T47D = assay: Antiproliferative activity against human T47D cells after 48 hrs by SRB assay; format: functional
WiDr = assay: Antiproliferative activity against human WiDr cells after 48 hrs by SRB assay; format: functional
[5] = Cytotoxicity against mouse J774 cells assessed as reduction in cell viability after 48 hrs by resazurin dye-based fluorometric analysis
In short: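 The CC50 is taken as the concentration giving a 50% reduction in cell viability of treated cultures compared with untreated cells.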

Leishmania amazonensis [6] = assay: Antileishmanial activity against Leishmania amazonensis MHOM/Br/79/Mari promastigotes after 48 hrs by resazurin dye-based fluorometric analysis; format: functional, organism-based; conditions: Leishmania amazonensis, MHOM/Br/79/Mari, 48 h; read-out: IC50
In short: (§4)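 The IC50 is taken as the compound concentration giving a 50% reduction in parasites, reported with SD.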

Leishmania guyanensis [7] = assay: Antileishmanial activity against Leishmania guyanensis 141/93 promastigotes after 48 hrs by resazurin dye-based fluorometric analysis; format: functional, organism-based; conditions: Leishmania guyanensis, 141/93, 48 h; read-out: IC50; in short: as §4
Leishmania donovani = assay: Antileishmanial activity against Leishmania donovani MHOM/IN/80/DD8 promastigotes after 48 hrs by resazurin dye-based fluorometric analysis; format: functional, organism-based; conditions: Leishmania donovani, MHOM/IN/80/DD8, 48 h; in short: as §4
Leishmania infantum [8] = assay: Antileishmanial activity against Leishmania infantum MCAN/ES/96/BCN150 promastigotes after 48 hrs by resazurin dye-based fluorometric analysis; format: functional, organism-based; conditions: Leishmania infantum, MCAN/ES/96/BCN150, 48 h; read-out: IC50; in short: as §4
[9] = Selectivity index, ratio of CC50 for mouse J774 cells to IC50 for Leishmania amazonensis MHOM/Br/79/Mari promastigotes; format: toxicity; conditions: read-out: Ratio CC50/IC50
[10] = Selectivity index, ratio of CC50 for mouse J774 cells to IC50 for Leishmania guyanensis 141/93 promastigotes; format: toxicity; conditions: read-out: Ratio CC50/IC50
[11] = Selectivity index, ratio of CC50 for mouse J774 cells to IC50 for Leishmania donovani MHOM/IN/80/DD8 promastigotes; format: toxicity; conditions: read-out: Ratio CC50/IC50
[12] = Selectivity index, ratio of CC50 for mouse J774 cells to IC50 for Leishmania infantum MCAN/ES/96/BCN150 promastigotes; format: toxicity; conditions: read-out: Ratio CC50/IC50
Leishmania amazonensis [13] = assay: Antileishmanial activity against Leishmania amazonensis MHOM/Br/79/Mari amastigotes infected in mouse J774 cells after 48 hrs by resazurin dye-based fluorometric analysis; format: functional, organism-based; conditions: J774, 48 h
Leishmania infantum [14] = assay: Antileishmanial activity against Leishmania infantum MCAN/ES/96/BCN150 amastigotes infected in mouse J774 cells after 48 hrs by resazurin dye-based fluorometric analysis; format: functional, organism-based; conditions: MCAN/ES/96/BCN150, J774, 48 h
[15] = Selectivity index, ratio of CC50 for mouse J774 cells to IC50 for Leishmania amazonensis MHOM/Br/79/Mari amastigotes infected in mouse J774 cells; format: toxicity, cell-based; conditions: read-out: Ratio CC50/IC50
In short: (§5)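 CC50: concentration giving 50% reduction of viability in treated cells relative to untreated; IC50: concentration giving 50% reduction in parasites; SI = CC50/IC50.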

[16] = Selectivity index, ratio of CC50 for mouse J774 cells to IC50 for Leishmania infantum MCAN/ES/96/BCN150 amastigotes infected in mouse J774 cells; format: toxicity, cell-based; conditions: read-out: Ratio CC50/IC50; in short: as §5
NALM-6 [17] = assay: Antiproliferative activity against human NALM6 cells after 72 hrs by CellTiter-Glo luminescent cell viability assay; format: functional, cell-based; conditions: NALM-6, 72 h
[18] = Antiproliferative activity against mouse leukemia cells overexpressing BCR/ABL after 72 hrs by CellTiter-Glo luminescent cell viability assay; format: functional, cell-based
KOPN-8 [19] = assay: Antiproliferative activity against human KOPN8 cells after 72 hrs by CellTiter-Glo luminescent cell viability assay; format: functional, cell-based; conditions: KOPN-8, 72 h
SUP-B15 = assay: Antiproliferative activity against human SUP-B15 cells after 72 hrs by CellTiter-Glo luminescent cell viability assay; format: functional, cell-based; conditions: SUP-B15, 72 h
UoC-B1 = assay: Antiproliferative activity against human UOCB1 cells after 72 hrs by CellTiter-Glo luminescent cell viability assay; format: functional, cell-based; conditions: UoC-B1, 72 h
BJ = assay: Antiproliferative activity against human BJ cells after 72 hrs by CellTiter-Glo luminescent cell viability assay; format: ADME, cell-based
NALM-6 [20] = assay: Induction of apoptosis in human NALM6 cells after 24 hrs by Annexin V-FITC/propidium iodide staining-based flow cytometric analysis; format: functional, cell-based
In short: (§6)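 Phosphatidylserine exposure read by Annexin V-FITC/propidium iodide flow cytometry; DNA content by PI staining for cell-cycle distribution.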

KOPN-8 [21] = assay: Induction of apoptosis in human KOPN8 cells assessed as late apoptotic cells at 20 uM after 32 hrs by Annexin V-FITC/propidium iodide staining-based flow cytometric analysis relative to control; format: functional
NALM-6 [22] = assay: Cell cycle arrest in human NALM6 cells assessed as accumulation at G0/G1 phase at 10 uM after 24 hrs by propidium iodide staining-based flow cytometric analysis; format: functional; in short: as §6
NALM-6 [23] = assay: Cell cycle arrest in human NALM6 cells assessed as accumulation at G2/M phase at 10 uM after 24 hrs by propidium iodide staining-based flow cytometric analysis; format: functional; in short: as §6
Leishmania guyanensis [24] = assay: Potency index, ratio of miltefosine IC50 to compound IC50 for Leishmania guyanensis 141/93 promastigotes after 48 hrs by resazurin dye-based fluorometric analysis; format: functional
[25] = read-out: log(1/IC50) (converted)

Activity [3] [%] | Activity [4] [%] | Compound | CC50 at 48 h [5] [µM] | IC50 (Leishmania amazonensis [6]) [µM] | IC50 (Leishmania guyanensis [7]) [µM] | IC50 (Leishmania donovani; read-out: IC50) [µM] | IC50 (Leishmania donovani; [25]) [µM] | IC50 (Leishmania infantum [8]) [µM] | selectivity ratio [9] | selectivity ratio [10] | selectivity ratio [11] | selectivity ratio [12] | further results
187 | 841 | CC(C)C1=CC2=CC[C@H]3[C@](C)(C(=O)O)CCC[C@]3(C)C2CC1 (some centres undefined) |  |  |  |  |  |  |  |  |  |  | Emax [1]: 398%; EC50 [2]: 8.7 µM
2.7 | -2.9 | COC(=O)[C@]1(C)CCC[C@]2(C)c3cc(C(C)=O)c(C(C)C)cc3CC[C@@H]12 | 130 | 11.6 | 14.2 | 14.8 | 14.8 | 2.5 | 11.2 | 9.1 | 8.8 | 51.8 | GI50 (A549): 18 µM; GI50 (HBL-100): 15 µM; GI50 (HeLa): 11 µM; GI50 (SW1573): 11 µM; GI50 (T47D): 10 µM; GI50 (WiDr): 17 µM; IC50 (Leishmania amazonensis [13]): 31.4 µM; IC50 (Leishmania infantum [14]): 37.2 µM; selectivity ratio [15]: 4.1; selectivity ratio [16]: 3.5
-1 | 46.7 | COC(=O)[C@]1(C)CCC[C@]2(C)c3cc(OC(C)=O)c(C(C)C)cc3C(=O)C[C@@H]12 | 17.8 | 0.65 | 1.3 | 4.4 | 4.38 | 0.7 | 27.4 | 13.6 | 4.1 | 25.4 | EC50 (NALM-6 [17]): 10.7 µM; EC50 [18]: 12.2 µM; EC50 (KOPN-8 [19]): 18.5 µM; EC50 (SUP-B15): 21.7 µM; EC50 (UoC-B1): > 40 µM; EC50 (BJ): Non-Toxic; Activity (NALM-6 [20]): Dose-dependent effect; Activity (KOPN-8 [21]): >85%; Activity (NALM-6 [22]): Active; Activity (NALM-6 [23]): Active; Ratio IC50 (Leishmania guyanensis [24]): 13
